Results published in ChEMBL document CHEMBL4513216, “Probing the Open Global Health Chemical Diversity Library for Multistage-Active Starting Points for Next-Generation Antimalarials” (ACS Infect Dis, 2020).

Experiment: Toxicity liver stage against HepG2, at 10uM
Format: cell-based
Design: test concentration 10 uM, cell line HepG2-A16-CD81EGFP
Conditions: human, HepG2-A16-CD81EGFP cells; read-out: INHIBITION
Outline: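 Uninfected HepG2-A16-CD81EGFP cells, 3 × 10^3 per well, 1536-well, plated on prespotted compound at 10 μM final, parasite-free screening media added to match infected plates; puromycin 10 μM positive, DMSO 0.5% negative; run in parallel with 48 h PbLuc assay at 37 °C, 5% CO2; viability by CellTiter-Glo luminescence, normalized to controls.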

Row | SMILES | cytotoxicity at 10 µM
1 | CC(C)Oc1cccc(C(=O)C2CCCN(C(=O)c3cncs3)C2)c1 (stereo unspecified) | 3.19%
2 | CN1CCN(S(=O)(=O)c2cccc(S(=O)(=O)C3CCS(=O)(=O)C3)c2)CC1 (stereo unspecified) | 6.29%
3 | Cc1cc(C)nc(N2CCC(C(=O)Nc3n[nH]c(C)n3)CC2)n1 | 8.78%
4 | COc1ccc2c(ccn2CCC(=O)Nc2n[nH]c(CC(C)C)n2)c1 | 8.29%
5 | O=C(NCC(O)(c1ccco1)C1CC1)c1c(F)cccc1Cl (stereo unspecified) | -2.69%
6 | O=C(c1ccc2[nH]cnc2c1)N1CCC(Oc2cccnc2)CC1 | -12.8%
7 | CCN1CC2(CC1=O)CN(C(=O)C(C)C)CCN(S(C)(=O)=O)C2 (stereo unspecified) | -4.54%
8 | O=C(C1CCOCC1)N1C[C@@H]2OCCN(CCN3CCCC3)[C@@H]2C1 | -3.83%
9 | CC(=O)NCC(=O)N1Cc2nc(COCc3csc(C)n3)oc2C1 | 0.503%
10 | Cc1nc(-c2noc3ccc(C(=O)NCCN4CCOCC4)cc23)cs1 | 4.19%
11 | Cn1cc(CN2CC[C@H]3C[C@@H](c4nc(C5CC5)cs4)O[C@@H]3C2)cn1 | 8.84%
12 | CC(C)Cc1nnc2sc(-c3cc(C(C)C)n[nH]3)nn12 | 8.08%
13 | CNc1nc2c(s1)C(c1ccccc1F)CC(=O)N2 (stereo unspecified) | 4.43%
14 | O=C(O)CCC(=O)Nc1nn(Cc2ccc(F)cc2)cc1Cl | 13.8%
15 | Cc1nn(COc2cccc(F)c2)c(C)c1NC(=O)C1CC1 | 5.62%
16 | COc1ccccc1CNC(=O)c1[nH]ncc1Cl | 1.72%
17 | Cc1noc(C)c1-c1cncc(C2CCCN2Cc2ncc[nH]2)n1 (stereo unspecified) | -8.89%
18 | O=C(Cc1ccsc1)N1CCCCC1c1ccn2ccnc2n1 (stereo unspecified) | -9.91%
19 | Cc1cccc(Oc2nccnc2C2CCN(C(=O)C(C)(C)N)CC2)c1 | -9.44%
20 | O=C(CO)N1CCC(c2cncc(-c3cccc(Cl)c3)n2)CC1 | -0.105%
21 | COc1cc(Br)c(CNC(C)c2nnc3n2CCC3)cc1OC (stereo unspecified) | -43.2%

Row | SMILES | cytotoxicity at 10 µM
22 | COc1ccc2c(c1)CC(NCc1cccc(CO)c1)CC2 (stereo unspecified) | -51.8%
23 | CCC(=O)NCC(=O)N(C)C(c1ccc(Cl)cc1)c1cccnc1 (stereo unspecified) | 3.88%
24 | NC(=O)CCN(CC(=O)NCc1cccs1)c1ccc(F)cc1 | 8.75%
25 | CCSCc1ccc(C(=O)N2CCCN(CC)CC2)cc1 | -5.95%
26 | CSCC(C)(O)CNC(=O)c1ccc(F)cc1Br (stereo unspecified) | 0.369%
27 | CC(C(=O)N1CCCC1)N1CCCN(C(=O)Oc2ccccc2)CC1 (stereo unspecified) | 3.4%
28 | Clc1ccc2cccnc2c1CN1CCn2c(nnc2C2CC2)C1 | -2.19%
29 | CC(C)(CO)CCCNC(=O)NC1(C)Cc2ccccc2C1 | -1%
30 | CC1CN(C)CCN1C(=O)Nc1nc(-c2cccn2C)cs1 (stereo unspecified) | -2.38%
31 | COc1ccc2nc(C)c(C(=O)NCCN3CCS(=O)(=O)CC3)cc2c1 | -15.2%
32 | COc1ccc(CN2Cc3cn(C)nc3C(COCC3CC3)C2)cc1 (stereo unspecified) | -78.5%
33 | COCC(=O)N1CCC2(CCCN(Cc3cnn(C)c3)C2)C1 (stereo unspecified) | -73.3%
34 | CCNc1nc(-c2cccnc2)c(-c2ccnc(NS(C)(=O)=O)n2)s1 | -12.3%
35 | CCn1nc(CC(C)C)cc1C(=O)NCc1c(C)cc(C)nc1OC | 1.66%
36 | CNC(=O)c1n[nH]c2c1C(c1cccc3nsnc13)CC(=O)N2 (stereo unspecified) | -13%
37 | O=C(NCCc1noc(C2CCCC2)n1)c1cn2ccsc2n1 | -0.454%
38 | Cc1cnc(NCC(C)(C)N2CCN(C)CC2)nc1 | -4.52%
39 | CCn1c(C)nnc1SCCNC(=O)Cn1cnc2ccccc2c1=O | 8.28%
40 | O=C(O)c1cc(-c2cccnc2)cc(S(=O)(=O)NCc2ccccn2)c1 | -49.9%
41 | CCCc1nc(N2CCCC3(CCNC3)C2)c2cnn(C)c2n1 (stereo unspecified) | -47.8%
42 | CO[C@H]1CN(C(=O)c2cc3ccccc3[nH]2)CC[C@H]1N | 11%

Row | SMILES | cytotoxicity at 10 µM
43 | Cn1ncc(N2CCOC(CCNC(=O)N3CCCCC3)C2)cc1=O (stereo unspecified) | -1.25%
44 | COc1ccccc1CC(=O)N1CCCC(c2nccn2CC(N)=O)C1 (stereo unspecified) | 12.9%
45 | Cc1cc(C)nc(CN(C)C(=O)c2ccccc2C2CCNC2)c1 (stereo unspecified) | 1.64%
46 | O=C(c1ccc(C2CCCN2)s1)N1CCC2(CCCO2)CC1 (stereo unspecified) | -7.13%
47 | Cc1cccc(C(C(=O)NCc2csc(-c3ncccn3)n2)N(C)C)c1 (stereo unspecified) | 2.14%
48 | CCN(c1ccc(C(=O)N2CCC(C(N)=O)CC2)cc1)S(=O)(=O)CC | 11.6%
49 | COc1ccc(-c2cccc3c2OC(CN)C3)cc1F (stereo unspecified) | -51.4%
50 | c1cc2c(cc1Cn1cc(C3CCOC3)nn1)CCCO2 (stereo unspecified) | 2.03%
51 | Cc1nsc(NC(=O)NC2CCN(C)CC2)n1 | -10.7%
52 | Cc1ncsc1CCC(=O)N1CCCC[C@H](N(C)C)C1 | -22.5%
53 | CCn1ccnc1CN1C[C@@H](CN2CCCC2)[C@@H](CO)C1 | -9.96%
54 | CC(=O)c1ccc(OCC(C)O)cc1O (stereo unspecified) | -8.02%
55 | Cc1cc(-n2cncn2)n2ncnc2n1 | -4.05%
56 | CCOc1cccc(CNC2CCCN(Cc3noc(C)n3)C2)c1 (stereo unspecified) | -2.3%
57 | CCOCCN1CCN(Cc2coc(-c3cccc(F)c3)n2)CC1 | -2.87%
58 | CCOc1ccc(Cl)c(C(=O)N2CCCN(CC(N)=O)CC2)n1 | -1.26%
59 | O=C1COc2cc(C(=O)NS(=O)(=O)c3cccc(Cl)c3)ccc2N1 | -4.01%
60 | O=C(NCCNc1cnccn1)N1CCCCCC1 | -3.33%
61 | CC(=O)NCCNC(=O)CNC1CCCN(c2ccc(C)nn2)C1 (stereo unspecified) | 3.47%
62 | CCOc1ncccc1CNCc1c(C)nn(C)c1N(C)C | -1.35%
63 | CC(=O)N1CCCN(C(=O)c2cnn(-c3ccccc3Cl)c2)CC1 | -11.4%

Row | SMILES | cytotoxicity at 10 µM
64 | c1ccc2oc(CCCN3CCOC(Cn4cncn4)C3)nc2c1 (stereo unspecified) | 1.52%
65 | Cc1nn(C)c(C)c1NC(=O)CN1CCOC(Cn2cccn2)C1 (stereo unspecified) | -1.81%
66 | Cc1cncc(C(=O)N2CCCCC2c2nc(C)cs2)c1 (stereo unspecified) | -3.66%
67 | CCOc1ccccc1C(=O)NS(=O)(=O)c1ccc2c(c1)OCCCO2 | 5.04%
68 | Cc1cc(C2CCCN(C(=O)c3c(C)nn4cccnc34)C2)n[nH]1 (stereo unspecified) | -0.457%
69 | Cc1cccc(CN2C(=O)C[C@@H]3[C@@H]2CCN3Cc2ccsc2)n1 | -6.63%
70 | c1ccc(CN2CCc3ncnc(N4CCCC4)c3CC2)nc1 | -8.35%
71 | CCOc1ccccc1C(=O)N1CCCC1c1ncc2c(n1)CCNC2 (stereo unspecified) | 8.3%
72 | Cc1cc(C)cc(CN2C[C@H]3COC[C@H](N4CCN(C)CC4)[C@H]3C2)c1 | -93.7%
73 | O[C@@H]1CCN(CC2CCOC2)[C@H]1Cc1ccccc1 (stereo partly specified) | -7.98%
74 | CCN(CC)S(=O)(=O)N1CC[C@H](c2ccccc2)[C@H]2NCCCC[C@H]21 | -39.5%
75 | CN1C[C@@H](COCC2CC2)[C@H]2CCN(Cc3ccco3)CC[C@H]2C1=O | -4.6%
76 | Cc1ccoc1C(=O)N1CC[C@H]2[C@H](C[C@@H](CN3CCCC3)N2C)C1 | 4.42%
77 | CN(C)C(=O)c1cnc2n1CCN(Cc1cccnc1)C2 | -67%
78 | CN(C)c1ncc2c(n1)C1(CCN(CC3CC3)C1)COC2 (stereo unspecified) | -12.9%
79 | CN(Cc1ccccn1)C1CC2(CCN(Cc3ccccn3)CC2)C1 | -87%
80 | Cc1ncnc2c1CCN(C(=O)CN(C)C)CC2 | 0.964%
81 | c1csc(CN2Cc3[nH]nc(COCC4CC4)c3C2)c1 | 6.22%
